The values that follow come from ChEMBL document CHEMBL4257585, “Structure-Activity Relationships of Photoswitchable Diarylethene-Based β-Hairpin Peptides as Membranolytic Antimicrobial and Anticancer Agents” (J Med Chem, 2018).

For data set [1], the system named is HeLa. Put plainly: Cytotoxicity against human HeLa cells assessed as reduction in cell viability after 24 hrs by MTT assay. The data set is classed as functional, cell-based. In outline:
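HeLa cells seeded at about 5 × 10^4 cells/mL in DMEM with 10% FBS, 2 mM glutamine, gentamicin; 24 h adaptation (37 °C, 5% CO2), then 24 h peptide exposure. MTT 4 h, formazan in DMSO read at 570 nm. 2-fold series 256–0.5 (open) or 512–1 μg/mL (closed), four repetitions; IC50 extrapolated from killing curves. Closed form handled in dim light.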

A short description of data set [2]: Therapeutic index, ratio of HC50 for human RBC to MIC for Escherichia coli DSM 1103. The data set is classed as toxicity. As to conditions: human red blood cells versus Escherichia coli DSM 1103. An outline of the steps: (§1)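 Ratio of HC50 (RBC) to HeLa IC50 or to MIC against B. subtilis or E. coli; values measured in mg/mL and recalculated to μM, 2-fold dilution without curve fitting, accuracy within a factor of 2.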

Data set [3] can be described thus: Hemolytic activity against human RBC assessed as hemolysis after 30 mins by colorimetric method. The data set is classed as ADME, cell-based, Erythrocyte. The note with it: human red blood cells (erythrocytes). An outline of the steps: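 Human erythrocytes washed twice in isotonic 172 mM Tris-HCl, pH 7.6; peptides dissolved in DMSO, diluted in buffer, two independent 10-step 2-fold series from 256 or 192 μg/mL. HC50 extrapolated as 50% hemolysis concentration.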

Data set [4] relates to Bacillus subtilis. Put plainly: Antimicrobial activity against Bacillus subtilis DSM 347 after 22 hrs by resazurin dye based spectrophotometry. Type of data set: functional. The note with it: DSM 347, 22 h. An outline of the steps:
(§2)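 2-fold broth microdilution in Mueller–Hinton medium; peptide stocks 1024 μg/mL in 50% ethanol. Exponential-phase cultures diluted to OD550 0.2, then 1:100 (B. subtilis) or 1:1000 (E. coli), giving 5 × 10^5 CFU/mL per well. Incubated 22 h, 37 °C, static; then resazurin (0.2 mg/mL solution) added for 2 h at 37 °C, read visually and spectrophotometrically. Tested in both photoforms.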
For orientation: Resazurin is reduced to fluorescent resorufin, in cell work by metabolically active cells.

A short description of data set [5]: Selective ratio of HC50 for human RBC to IC50 for human HeLa cells. The data set is classed as toxicity. The note with it: human red blood cells versus HeLa cells. An outline of the steps: as §1
The nature of data set [6]: Therapeutic index, ratio of HC50 for human RBC to MIC for Bacillus subtilis DSM 347. Type of data set: toxicity. As to conditions: human red blood cells versus Bacillus subtilis DSM 347. In outline: as §1
The subject of data set [7] is Escherichia coli. Description: Antimicrobial activity against Escherichia coli DSM 1103 after 22 hrs by resazurin dye based spectrophotometry. The data set is classed as functional. As to conditions: DSM 1103, 22 h. An outline of the steps: as §2

The structures appear in SMILES notation. pIC50: −log10 of the molar value. Converted amounts (≈) assume the structure as drawn.

Turning to `CC(C)[C@@H]1NC(=O)C2=CC3=C4CCCC4=C4C=C(S[C@]4(C)[C@@]3(C)S2)C(=O)[C@H]2CCCN2C(=O)[C@H](Cc2ccc(O)cc2)NC(=O)[C@H](CCCN)NC(=O)[C@H](C(C)C)NC(=O)[C@@H]2CCCN2C(=O)[C@@H](Cc2ccccc2)NC(=O)[C@H](Cc2ccc(O)cc2)NC(=O)[C@H](CCCN)NC1=O`, the pIC50 (in general, the negative decadic logarithm of the IC50, by convention in mol/L) in data set [1] was 3.86. The selectivity ratio was found to be 0.1 in data set [2], 0.1 in data set [5] and 3.7 in data set [6]. Moreover, the HC50 – broadly, the concentration that lyses half of the red blood cells – at 0.5 h in data set [3] was determined as 11 µM. The minimum inhibitory concentration (MIC) (commonly the lowest concentration found to suppress growth) in data set [4] amounted to 3 µM (≈ 4.14 µg/mL); in data set [7], 92 µM (≈ 127 µg/mL).

With `Cc1sc2cc1C1=C(CCC1)c1cc(sc1C)C(=O)[C@H]1CCCN1C(=O)[C@H](C(C)C)NC(=O)[C@H](CCCN)NC(=O)[C@H](C(C)C)NC(=O)[C@@H]1CCCN1C(=O)[C@@H](Cc1ccccc1)NC(=O)[C@H](C(C)C)NC(=O)[C@H](CCCN)NC(=O)[C@H](CCNC(=O)C(C)C)NC2=O`, in data set [1], the pIC50 was 4.44. Besides, the selectivity ratio in data set [2] was 1.8; in data set [5], 4.7; in data set [6], 56.7. Moreover, in data set [3], the HC50 at 0.5 h was found to be 170 µM. The MIC in data set [4] came to 3 µM (≈ 3.97 µg/mL); in data set [7], 97 µM (≈ 128 µg/mL).

For `CC[C@H](C)[C@@H]1NC(=O)c2cc(c(C)s2)C2=C(CCC2)c2cc(sc2C)C(=O)[C@H]2CCCN2C(=O)[C@H](CC(C)C)NC(=O)[C@H](CCCN)NC(=O)[C@H]([C@@H](C)CC)NC(=O)[C@@H]2CCCN2C(=O)[C@H]2CCCN2C(=O)[C@H](CC(C)C)NC(=O)[C@H](CCCN)NC1=O`, in data set [1], the pIC50 was 5.22. Besides, the selectivity ratio in data set [2] was 0.2; in data set [5] it was 1.3; in data set [6], 4. In data set [3], the concentration for 50% haemolysis (HC50) at 0.5 h is 8 µM. Besides, the MIC in data set [4] was 2 µM (≈ 2.52 µg/mL); in data set [7], 51 µM (≈ 64.2 µg/mL).

In the case of `Cc1sc2cc1C1=C(CCC1)c1cc(sc1C)C(=O)[C@H]1CCCN1C(=O)[C@H]([C@@H](C)O)NC(=O)[C@H](C13CC4CC(CC(C4)C1)C3)NC(=O)[C@H](CCCN)NC(=O)[C@@H]1CCCN1C(=O)[C@@H](Cc1ccccc1)NC(=O)[C@H](CCCN)NC(=O)[C@H](C13CC4CC(CC(C4)C1)C3)NC(=O)[C@H](CCCN)NC2=O`, the pIC50 in data set [1] is 5.05. In addition, the selectivity ratio in data set [2] was 0.2; in data set [5], 0.4; in data set [6], 2. For the same compound, in data set [3], the concentration for 50% haemolysis (HC50) at 0.5 h was determined as 4 µM. In addition, the minimal inhibitory concentration (MIC) is 2 µM (≈ 2.91 µg/mL) in data set [4] and 25 µM (≈ 36.3 µg/mL) in data set [7].

Consider `CC(C)C[C@@H]1NC(=O)C2=CC3=C4CCCC4=C4C=C(S[C@]4(C)[C@@]3(C)S2)C(=O)[C@H]2CCCN2C(=O)[C@H](C(C)C)NC(=O)[C@H](CCCCN)NC(=O)[C@H](CC(C)C)NC(=O)[C@H](CCCCN)NC(=O)[C@@H]2CCCN2C(=O)[C@@H](Cc2ccccc2)NC(=O)[C@H](CCCCN)NC(=O)[C@H](C(C)C)NC(=O)[C@H](CCCCN)NC1=O`, for which the pIC50 in data set [1] was 4.09. Further, the selectivity ratio in data set [2] turned out to be 0.5; in data set [5] it was 1; in data set [6], 8.2. In data set [3], the concentration for 50% haemolysis (HC50) at 0.5 h was 82 µM. For the same compound, the MIC in data set [4] was 10 µM (≈ 15.7 µg/mL); in data set [7], 164 µM (≈ 257 µg/mL).

Turning to `CC(C)[C@@H]1NC(=O)C2=CC3=C4CCCC4=C4C=C(S[C@]4(C)[C@@]3(C)S2)C(=O)[C@H]2CCCN2C(=O)[C@H](C(C)C)NC(=O)[C@H](CCCN)N(C)C(=O)[C@H](C(C)C)NC(=O)[C@@H]2CCCN2C(=O)[C@@H](Cc2ccccc2)N(C)C(=O)[C@H](C(C)C)NC(=O)[C@H](CCCN)NC1=O`, the pIC50 in data set [1] is 4.00. In addition, the selectivity ratio amounted to 1 in data set [2], 1.9 in data set [5] and 32 in data set [6]. For the same compound, in data set [3], the 50% haemolytic concentration (HC50) at 0.5 h amounted to 192 µM. The figures for the minimal inhibitory concentration (MIC) in data set [4] and in data set [7] were 6 µM (≈ 7.68 µg/mL) and 200 µM (≈ 256 µg/mL), respectively.

Turning to `Cc1sc2cc1C1=C(CCC1)c1cc(sc1C)C(=O)[C@H]1CCCN1C(=O)[C@H](CC(C)C)NC(=O)[C@H](CCCCN)NC(=O)[C@H](C(C)C)NC(=O)[C@H](CCCCN)NC(=O)[C@H](CC(C)C)NC(=O)[C@H](CCCCN)N(C)C(=O)[C@@H](Cc1ccccc1)NC(=O)[C@H](C(C)C)NC(=O)[C@H](CCCCN)NC(=O)[C@H](CC(C)C)NC(=O)[C@H](CCCCN)NC(=O)[C@H](C(C)C)NC2=O`, in data set [1], the negative logarithm of the IC50 (pIC50) is 5.70. In addition, the selectivity ratio stood at 0.1 in data set [2], 0.5 in data set [5] and 0.3 in data set [6]. In data set [3], the 50% haemolytic concentration (HC50) at 0.5 h was less than 1 µM. Moreover, the minimum inhibitory concentration (MIC) in data set [4] was found to be 4 µM (≈ 7.29 µg/mL); in data set [7], 18 µM (≈ 32.8 µg/mL).

For the compound `CC(C)C[C@@H]1NC(=O)[C@H](CCCCN)NC(=O)[C@H](C(C)C)NC(=O)[C@@H]2CCCN2C(=O)[C@@H](Cc2ccccc2)NC(=O)[C@H](CC(C)C)NC(=O)[C@H](CCCCN)NC(=O)[C@H](C(C)C)NC(=O)[C@H](CCCCN)NC(=O)C2=CC3=C4CCCC4=C4C=C(S[C@]4(C)[C@@]3(C)S2)C(=O)[C@H]2CCCN2C(=O)[C@H](CCCCN)NC1=O`, in data set [1], the negative logarithm of the IC50 (pIC50) is 4.09. The selectivity ratio in data set [2] came to 0.4; in data set [5], 0.8; in data set [6], 3.1. Moreover, the 50% haemolytic concentration (HC50) at 0.5 h in data set [3] is 65 µM. Also, the MIC came out at 21 µM (≈ 32.9 µg/mL) in data set [4] and 164 µM (≈ 257 µg/mL) in data set [7].

Regarding `CC(C)NC(=O)C[C@@H]1NC(=O)C2=CC3=C4CCCC4=C4C=C(S[C@]4(C)[C@@]3(C)S2)C(=O)[C@H]2CCCN2C(=O)[C@H](C(C)C)NC(=O)[C@H](CCCN)NC(=O)[C@H](C(C)C)NC(=O)[C@@H]2CCCN2C(=O)[C@@H](Cc2ccccc2)NC(=O)[C@H](C(C)C)NC(=O)[C@H](CCCN)NC1=O`, the pIC50 in data set [1] is 3.71. Further, the selectivity ratio in data set [2] was 2; in data set [5], 2; in data set [6], 7.8. The HC50 at 0.5 h in data set [3] amounted to 391 µM. The MIC in data set [4] was determined as 49 µM (≈ 64.2 µg/mL); in data set [7], 196 µM (≈ 257 µg/mL).

For the compound `CC(C)C(=O)NCC[C@@H]1NC(=O)C2=CC3=C4CCCC4=C4C=C(S[C@]4(C)[C@@]3(C)S2)C(=O)[C@H]2CCCN2C(=O)[C@H](C(C)C)NC(=O)[C@H](CCCN)NC(=O)[C@H](C(C)C)NC(=O)[C@@H]2CCCN2C(=O)[C@@H](Cc2ccccc2)NC(=O)[C@H](C(C)C)NC(=O)[C@H](CCCN)NC1=O`, in data set [1], the pIC50 is 3.71. Besides, the selectivity ratio in data set [2] turned out to be 2; in data set [5], 2; in data set [6], 8.1. Further, in data set [3], the HC50 at 0.5 h came out at 387 µM. Moreover, the figures for the MIC in data set [4] and in data set [7] were 48 µM (≈ 63.5 µg/mL) and 194 µM (≈ 257 µg/mL), respectively.

In the case of `CC(C)C[C@@H]1NC(=O)[C@H](CCCCN)NC(=O)[C@H](C(C)C)NC(=O)C2=CC3=C4CCCC4=C4C=C(S[C@]4(C)[C@@]3(C)S2)C(=O)[C@H]2CCCN2C(=O)[C@H](C(C)C)NC(=O)[C@H](CCCCN)NC(=O)[C@H](C(C)C)NC(=O)[C@H](CC(C)C)NC(=O)[C@@H](CCCCN)NC(=O)[C@@H]2CCCN2C(=O)[C@@H](Cc2ccccc2)NC(=O)[C@H](C(C)C)NC(=O)[C@H](CCCCN)NC1=O`, in data set [1], the pIC50 was 4.74. The selectivity ratio in data set [2] is 0.2; in data set [5], 0.8; in data set [6], 7. Besides, the 50% haemolytic concentration (HC50) at 0.5 h in data set [3] is 14 µM. The minimal inhibitory concentration (MIC) in data set [4] turned out to be 2 µM (≈ 3.53 µg/mL); in data set [7], 73 µM (≈ 129 µg/mL).
